Assay results as given in PubChem BioAssay.
Calls of active or inactive are those of the source.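 Rule for the calls, unless noted: active = viability at or under a set limit in both replicates, limit being median viability minus 3 SD (cut at about 48% in these data, passing the limit was not always enough); inconclusive = at or under the limit in just one replicate; inactive = at or above the limit in both replicates.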

Columns and labels:
[1] = Her2 expression decrease, cell viability multiplex – SKBR3 breast tumor cells, AlphaScreen, ATP viability, primary screen (AID 461;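 active = Her2 level under about 52% in both replicate screens, with viability over 70% of control, limit read from the data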;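 for Her2 level: lower value means less Her2 protein in the cells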;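 for viability: percent of carrier control wells set as 100% viability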); details: SKBR3 Her2 protein level, 18-24 h, measured here: SKBR3 viability, ATP luminescence, at 10 µM
[2] = biological target: Receptor tyrosine-protein kinase erbB-2 (Homo sapiens) (UniProt P04626); assay: as above; details: 18-24 h, at 10 µM, stronger effect = lower value
[3] = reduced viability of SK-BR-3 breast cancer cells – cell-based, 24 h, human, pilot screen (AID 572;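 active = viability at or below 10% of carrier control in both of two separate runs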;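 note: compound exposure lasted between 18 and 24 h rather than exactly 24 h; 100% = carrier-treated control wells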); details: SK-BR-3 viability, CellTiter-Glo luminescence, at 10 µM, stronger effect = lower value
[4] = HUVEC growth inhibition – cell-based, human, primary screen (AID 575;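 active = viability at or below 30% in both replicate assays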;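 note: 100% = median of untreated cell wells with 0.1% DMSO on each plate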); details: HUVEC proliferation, CellTiter-Glo luminescence, 72 h; at 10 µM; stronger effect = lower value
Outline: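 Assay system: primary human umbilical vein endothelial cells / Buffer or medium: endothelial basal medium with 2% FBS plus growth supplements / Compound dosing: one dose, 10 µM final, 0.1% DMSO / Timing: 72 h treatment at 37 °C / Signal: CTG luminescence / Benchmarks: 32 DMSO-only cell-control wells (high), 32 MePR drug-control wells (low) per plate / Plate: collagen-coated 384-well format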

[5] = H69AR cell proliferation blockers – human, duplicate replicates, primary screen (AID 580); details: H69AR lung tumor cells viability, ATP luminescence, 72 h; at 10 µM; stronger effect = lower value;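 note: 100% = mean luminescence of untreated wells and 0% = no signal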
[6] = MRP1 drug-resistance reversers in H69AR cells – cell-based, doxorubicin co-treatment, pilot screen (AID 601;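 active = viability loss from added drug above about 55%, and viability with drug at most 40%, in both replicates, limit read from the data, passing the limit was not always enough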); details: CellTiter-Glo, 72 h, at 10 µM; for differential viability (reversal): stronger effect = higher value
[7] = yeast transport mutant growth inhibition pilot in 384-well plates, post-Golgi transport modulator project (AID 636; in the data active = inhibition above about 31%); details: absorbance 615 nm, about 18 h, stronger effect = higher value
[8] = growth suppression of yeast trafficking mutant, preliminary HTS, modulators of trafficking downstream of Golgi apparatus project, 1536-format plate, OD 615 nm (AID 637; in the data active = inhibition above about 30%); details: yeast transport mutant growth, absorbance 615 nm, 18 h; stronger effect = higher value
[9] = H69AR cells + 2 uM doxorubicin, measured here: viability with 2 uM doxorubicin, stronger effect = lower value
[10] = H69AR cells, compound alone cytotoxicity

Receptor tyrosine-protein kinase erbB-2 (Homo sapiens), sequence (P04626 whole entry, looked up): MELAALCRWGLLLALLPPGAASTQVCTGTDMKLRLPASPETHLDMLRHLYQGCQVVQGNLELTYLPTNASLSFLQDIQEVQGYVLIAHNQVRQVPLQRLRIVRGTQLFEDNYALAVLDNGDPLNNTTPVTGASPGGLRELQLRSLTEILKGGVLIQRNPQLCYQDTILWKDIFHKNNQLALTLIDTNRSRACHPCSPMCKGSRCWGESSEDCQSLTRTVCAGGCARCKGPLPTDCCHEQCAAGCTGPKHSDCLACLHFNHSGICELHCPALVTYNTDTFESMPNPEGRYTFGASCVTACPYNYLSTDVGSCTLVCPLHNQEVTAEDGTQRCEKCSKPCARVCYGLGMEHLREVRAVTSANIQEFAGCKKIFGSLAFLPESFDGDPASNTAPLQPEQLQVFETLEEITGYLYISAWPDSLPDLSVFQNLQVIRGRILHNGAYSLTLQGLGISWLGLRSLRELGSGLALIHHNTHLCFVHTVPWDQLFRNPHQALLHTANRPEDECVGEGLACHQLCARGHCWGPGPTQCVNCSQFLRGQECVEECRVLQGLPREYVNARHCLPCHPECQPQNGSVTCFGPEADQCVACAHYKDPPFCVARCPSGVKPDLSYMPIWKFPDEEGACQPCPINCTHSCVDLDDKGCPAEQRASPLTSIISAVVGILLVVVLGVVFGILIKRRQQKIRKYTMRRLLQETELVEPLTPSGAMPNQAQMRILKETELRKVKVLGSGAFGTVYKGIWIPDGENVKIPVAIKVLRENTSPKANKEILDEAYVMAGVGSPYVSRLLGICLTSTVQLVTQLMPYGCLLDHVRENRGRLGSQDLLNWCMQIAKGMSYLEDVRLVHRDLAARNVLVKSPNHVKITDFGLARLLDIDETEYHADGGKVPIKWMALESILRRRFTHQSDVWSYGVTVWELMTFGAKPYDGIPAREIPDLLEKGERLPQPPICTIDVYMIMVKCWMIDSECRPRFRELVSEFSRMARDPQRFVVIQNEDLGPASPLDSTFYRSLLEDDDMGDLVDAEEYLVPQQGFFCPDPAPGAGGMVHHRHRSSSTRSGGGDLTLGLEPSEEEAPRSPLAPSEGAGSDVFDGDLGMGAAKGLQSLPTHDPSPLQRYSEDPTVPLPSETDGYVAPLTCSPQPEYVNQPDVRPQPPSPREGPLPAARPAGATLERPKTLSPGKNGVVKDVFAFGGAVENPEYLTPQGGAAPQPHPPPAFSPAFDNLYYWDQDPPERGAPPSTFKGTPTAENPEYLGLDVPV

SMILES | viability [1] | Her2 level [2] | viability [3] | viability [4] | viability [5] | differential viability (reversal) ([6]; H69AR cells + 2 uM doxorubicin) | viability [6, 9] | viability [6, 10] | inhibition [7] | inhibition [8]
CCC1CCCCN1C(=O)Cn1c(C(=O)OC)cc2sc(Cl)cc21 (stereo not given) | 76.5% | 103% (inactive) | 76.5% (inactive) | 89.2% (inactive) | 71.4% (inactive) | -17% (inactive) | 88.4% | 71.4% | -0.64% (inactive) | -0.67% (inactive)
O=C(CSc1ncnc2ccccc12)NCCCO | 104% | 80% (inactive) | 104% (inactive) | 103% (inactive) | 103% (inactive) | 12.2% (inactive) | 91.1% | 103% | -0.65% (inactive) | 4.92% (inactive)
CC(C)(C)C(=O)CNS(=O)(=O)c1ccc(S(=O)(=O)NC2CCCC2)cc1 | 104% | 92% (inactive) | 104% (inactive) | 115% (inactive) | 98.8% (inactive) | 11.2% (inactive) | 87.6% | 98.8% | -3.56% (inactive) | 1.9% (inactive)
CCOC(=O)CNC(=O)CSc1nc(N)cc(N)n1 | 92% | 96% (inactive) | 92% (inactive) | 113% (inactive) | 96.7% (inactive) | 0.07% (inactive) | 96.6% | 96.7% | -4.27% (inactive) | -9.84% (inactive)
COC(=O)COc1nc(C)c(Br)c(OC)n1 | 96.5% | 99% (inactive) | 96.5% (inactive) | 105% (inactive) | 116% (inactive) | 25.9% (inactive) | 90% | 116% | -3.95% (inactive) | 7.54% (inactive)
Cc1cc(C(=O)CSc2nnc(-c3ccco3)o2)c(C)n1CC1COc2ccccc2O1 (stereo not given) | 91.5% | 94% (inactive) | 91.5% (inactive) | 74.3% (inactive) | 89% (inactive) | -9.8% (inactive) | 98.8% | 89% | -2.67% (inactive) | -9.52% (inactive)
O=c1ccc2cc3c([nH]c4ccc(Br)cc43)oc-2c1O | 146% | 87% (inactive) | 146% (inactive) | 91.7% (inactive) | 78.3% (inactive) | -3.78% (inactive) | 82.1% | 78.3% | -4.16% (inactive) | -3.81% (inactive)
O=c1c[n+]([O-])c2ccccc2n1OCc1c(F)cccc1F | 90.5% | 70.5% (inactive) | 90.5% (inactive) | 93.4% (inactive) | 88.2% (inactive) | 1.98% (inactive) | 86.3% | 88.2% | -3.33% (inactive) | -1.59% (inactive)
COc1ccc(OC)c(C(=O)c2nc3c(n2O)CCCCC3)c1 | 78.5% | 122% (inactive) | 78.5% (inactive) | 99.9% (inactive) | 93.2% (inactive) | -4.37% (inactive) | 97.6% | 93.2% | -5.13% (inactive) | 0.98% (inactive)
Nc1nnc(-c2ccccc2)c(-c2ccccc2)n1 | 96.5% | 90% (inactive) | 96.5% (inactive) | 86.4% (inactive) | 99.2% (inactive) | 5.16% (inactive) | 94% | 99.2% | -4.53% (inactive) | 7.42% (inactive)
COc1ccc(-c2noc(-c3ccccc3C(=O)NCc3ccco3)n2)cc1 | 93% | 104% (inactive) | 93% (inactive) | 107% (inactive) | 82.8% (inactive) | -12.1% (inactive) | 94.9% | 82.8% | -3.12% (inactive) | -5.24% (inactive)
CC12CN3CC(C)(CN(C1)C3c1ccc(Br)cc1)C2 (stereo not given) | 99% | 97% (inactive) | 99% (inactive) | 99.2% (inactive) | 102% (inactive) | 12.9% (inactive) | 89.4% | 102% | -2.63% (inactive) | 2.46% (inactive)
CCOc1ccc(NC(=O)CN(C)CC(=O)NC2CCCc3ccccc32)cc1OCC (stereo not given) | 83% | 88.5% (inactive) | 83% (inactive) | 100% (inactive) | 89.9% (inactive) | -7.38% (inactive) | 97.3% | 89.9% | -0.38% (inactive) | 0.33% (inactive)
NC(=O)NC(=O)CSc1cccc(C(F)(F)F)c1 | 138% | 94.5% (inactive) | 138% (inactive) | 90.1% (inactive) | 88.2% (inactive) | 1.01% (inactive) | 87.2% | 88.2% | -8.63% (inactive) | 2.22% (inactive)
